Test results from ChEMBL document CHEMBL1131032, “Selective endothelin A receptor antagonists. 3. Discovery and structure-activity relationships of a series of 4-phenoxybutanoic acid derivatives” (J Med Chem, 1998).
Calls of active or inactive are those of the source. The rule behind the calls is not given here. Where a SMILES comes first, the peptide text is derived from it. [ ]: non-standard residue; d: D form.

Assays:
[1] = biological target: T1, Endothelin receptor type B (Rattus norvegicus, UniProt P21451); assay: In vitro inhibition of [125I]ET1 binding to rat cerebellum Endothelin B receptor.; format: tissue-based
T1 sequence (P21451 whole entry): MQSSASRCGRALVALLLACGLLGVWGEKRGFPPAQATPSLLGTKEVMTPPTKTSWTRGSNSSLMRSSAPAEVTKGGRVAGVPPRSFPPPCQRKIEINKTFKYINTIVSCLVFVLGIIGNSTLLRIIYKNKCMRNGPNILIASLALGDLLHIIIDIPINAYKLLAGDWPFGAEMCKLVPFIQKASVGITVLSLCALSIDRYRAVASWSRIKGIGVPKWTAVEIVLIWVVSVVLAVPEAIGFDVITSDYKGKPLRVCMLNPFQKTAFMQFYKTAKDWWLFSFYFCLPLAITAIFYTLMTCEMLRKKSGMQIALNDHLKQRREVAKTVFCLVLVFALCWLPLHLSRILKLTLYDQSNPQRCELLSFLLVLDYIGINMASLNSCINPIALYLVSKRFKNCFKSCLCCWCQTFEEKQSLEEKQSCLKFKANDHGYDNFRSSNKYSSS
Summary of the method: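 Rat cerebellum was homogenized in Tris/sucrose/EDTA buffer with protease inhibitors; the 40000g membrane pellet was used. Nonspecific binding was defined with 500 nM ET-1. IC50 by curve fitting; single experiment.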

Endothelin-1 receptor = biological target: T2, Endothelin-1 receptor (Rattus norvegicus, UniProt P26684); assay: In vitro inhibition of [125I]ET1 binding to rat A10 cell Endothelin A receptor.; format: cell-based
T2 sequence (P26684 whole entry): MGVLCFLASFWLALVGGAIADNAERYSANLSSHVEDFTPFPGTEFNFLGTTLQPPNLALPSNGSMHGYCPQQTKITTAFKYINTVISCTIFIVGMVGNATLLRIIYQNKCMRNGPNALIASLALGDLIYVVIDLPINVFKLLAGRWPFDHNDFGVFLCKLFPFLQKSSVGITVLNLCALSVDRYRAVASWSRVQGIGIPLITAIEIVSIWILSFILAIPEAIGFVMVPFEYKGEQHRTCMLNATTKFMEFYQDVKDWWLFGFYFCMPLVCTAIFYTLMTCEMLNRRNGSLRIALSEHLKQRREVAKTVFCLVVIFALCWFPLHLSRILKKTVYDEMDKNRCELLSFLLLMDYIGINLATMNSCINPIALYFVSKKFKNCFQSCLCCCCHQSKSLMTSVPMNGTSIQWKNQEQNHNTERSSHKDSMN
Summary of the method: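 Rat A10 cells were harvested, washed in 50 mM Hepes pH 7.3 with 1 mM CaCl2 and 5 mM MgCl2, and frozen. Nonspecific binding was defined with 500 nM ET-1. IC50 came from curve fitting; mean of n ± SEM.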

Rattus norvegicus [2] = assay: Effect of compound on ET-1 induced changes in diastolic blood pressure in the pithed rat pretreated with BQ 788 (3 mg/kg) at 7.5 uM/kg (iv) dose; format: functional, Artery
Summary of the method: (§1)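 Male Sprague-Dawley rats (250–350 g), isoflurane-anesthetized, pithed and artificially respired. Dosing via the jugular vein; blood pressure via carotid artery transducer. BQ 788 (3 mg/kg) and test compound given iv 10 min before a bolus ET-1 dose–pressor curve (0.01–10 nmol/kg). Fold rightward shift from vehicle measured at the ET-1 dose giving a 40 mmHg diastolic change. Mean of 4–6 rats.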

Rattus norvegicus [3] = assay: Effect of compound on ET-1 induced changes in diastolic blood pressure in the pithed rat pretreated with BQ 788 (3 mg/kg) at 25 uM/kg (iv) dose; format: functional, Artery; summary of the method: as §1
Rattus norvegicus [4] = assay: Effect of compound on ET-1 induced changes in diastolic blood pressure in the pithed rat pretreated with BQ 788 (3 mg/kg) at 2.5 uM/kg (iv) dose; NS = Not significant; format: functional, organism-based; settings: Artery; summary of the method: as §1
Rattus norvegicus [5] = assay: Effect of compound on ET-1 induced changes in diastolic blood pressure in the pithed rat pretreated with BQ 788 (3 mg/kg) at 75 uM/kg (iv) dose; format: functional, Artery; summary of the method: as §1
Rattus norvegicus [6] = organism: Rattus norvegicus; assay: Antagonism of ET-1 mediated contraction of isolated de-endothelialized rat aortic rings; format: functional, Aorta

| Structure (SMILES) | IC50 [1] [nM] | IC50 (Endothelin-1 receptor) [nM] | further results |
| --- | --- | --- | --- |
| Cc1ccccc1[C@H](CCC(=O)O)Oc1cc(OCc2ccsc2)ccc1C#N | 10000 | – | – |
| CC(C)C[C@@H]1NC(=O)[C@@H](C(C)C)NC(=O)[C@@H]2CCCN2C(=O)[C@@H](CC(=O)O)NC(=O)[C@@H](Cc2c[nH]c3ccccc23)NC1=O [BQ-123] (cyclo(L[dW][dD]P[dV])) | – | 14 | – |
| Cc1ccccc1[C@@H](CCC(=O)O)Oc1cc(OCc2cccnc2)ccc1C#N | 10000 | 5 | Shift (Rattus norvegicus [2]): 2.27; Shift (Rattus norvegicus [3]): 10.48; Shift (Rattus norvegicus [4]): inactive; Shift (Rattus norvegicus [5]): 36.58 |
| Cc1ccccc1C(CCC(=O)O)Oc1cc(OCc2ccsc2)ccc1C(N)=O (stereo not drawn) | 10000 | 29 | – |
| Cc1ccccc1C(CCC(=O)O)Oc1cc(OCc2ccsc2)ccc1C#N (stereo not drawn) | 5000 | – | – |
| Cc1ccccc1C(CCC(=O)O)Oc1cc(OCc2ccsc2)ccc1C(=O)O (stereo not drawn) | > 10000 | 207 | – |
| Cc1ccccc1C(CCC(=O)O)Oc1cc(OCc2ccsc2)ccc1-c1cc[nH]n1 (stereo not drawn) | 10000 | 20 | – |
| Cc1ccccc1C(CCC(=O)O)Oc1cc(OCc2ccsc2)ccc1-c1ccccn1 (stereo not drawn) | 10000 | 40 | – |
| Cc1ccccc1C(CCC(=O)O)Oc1cc(OCc2ccsc2)ccc1-c1cc(C(=O)O)[nH]n1 (stereo not drawn) | 3000 | 7 | pKB (Rattus norvegicus [6]): 7.3 |
| Cc1ccccc1C(CCC(=O)O)Oc1cc(OCc2ccsc2)ccc1-c1ncco1 (stereo not drawn) | 10000 | 20 | – |
| Cc1ccccc1C(CCC(=O)O)Oc1cc(OCc2ccsc2)ccc1-c1ncc[nH]1 (stereo not drawn) | > 10000 | 163 | – |
| Cc1ccccc1[C@@H](CCC(=O)O)Oc1cc(OCc2ccc3c(c2)OCO3)ccc1C#N | 10000 | 69 | – |
| Cc1ccccc1C(CCC(=O)O)Oc1cccc(OCc2ccsc2)c1 (stereo not drawn) | > 30000 | 871 | – |
| Cc1ccccc1[C@@H](CCC(=O)O)Oc1cc(OCc2cnsc2)ccc1C#N | 10000 | 7 | pKB (Rattus norvegicus [6]): 7.3 |
| O=C(O)c1cc(-c2ccc(OCc3ccccc3)cc2OCc2ccccc2)n[nH]1 | > 30000 | 1000 | – |
| Cc1ccccc1C(CCC(=O)O)C(=O)c1cccc(OCc2ccsc2)c1 (stereo not drawn) | > 30000 | 110 | pKB (Rattus norvegicus [6]): 5.7 |
| CC(=O)c1ccc(OCc2ccsc2)cc1OC(CCC(=O)O)c1ccccc1C (stereo not drawn) | 10000 | 26 | – |
| Cc1ccccc1[C@@H](CCC(=O)O)Oc1cc(OCc2ccsc2)ccc1C#N | > 10000 | – | pKB (Rattus norvegicus [6]): 7.4 |
| Cc1ccccc1[C@@H](CCC(=O)O)Oc1cc(OCc2ccncc2)ccc1C#N | 10000 | 20 | pKB (Rattus norvegicus [6]): 7.1 |
